In ChEMBL document CHEMBL4373700, “Synthesis and Structure-Activity Relationship Correlations of Gnidimacrin Derivatives as Potent HIV-1 Inhibitors and HIV Latency Reversing Agents” (J Med Chem, 2019) one finds CC50 and IC50 data, which are given here for 19 molecules.

Data set [1] has as its system MT4. Nature of the data set: Cytotoxicity against human MT4 cells measured after 3 days by CytoTox-Glo assay. The class given is cell-based. Conditions: mt4, 72 h. Summed up:
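MT4 cells cultured with a range of compound concentrations for 3 days. Viability by CytoTox-Glo, run per the manufacturer's protocol. CC50 is the concentration causing a 50% drop in viability.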

The nature of data set [2]: Agonist activity at Protein kinase C in human MT4 cells infected with HIV-1 NL4-3 assessed as inhibition of viral replication measured on day 3 post-infection by Nano-Glo luciferase assay.

With `C=C(C)[C@]12C[C@@H](COC(=O)c3ccccc3)[C@@]34OC5(O[C@@H]1[C@@H]3[C@@H]1O[C@]1(COC(C)=O)[C@@H](OC(C)=O)[C@@]1(O)[C@H]4[C@H]([C@H](C)[C@@H]1OC(=O)c1ccccc1)[C@H](C)CCCCCC[C@H]5OC(C)=O)O2`, the CC50 (commonly the concentration that lowers cell viability or growth by half) in data set [1] was more than 1 nM. Also, the IC50 – broadly, the concentration at which inhibition is half-maximal – in data set [2] is reported as more than 1 nM.

`C=C(C)[C@]12C[C@@H](COC(=O)c3ccccc3)[C@@]34OC5(O[C@@H]1[C@@H]3[C@@H]1O[C@]1(COC(=O)CCC(=O)O)[C@@H](O)[C@@]1(O)[C@H]4[C@H]([C@H](C)[C@@H]1OC(=O)c1ccccc1)[C@H](C)CCCCCC[C@H]5O)O2` registered a CC50 in data set [1] of more than 1 nM. The half-maximal inhibitory concentration (IC50) in data set [2] was more than 1 nM.

As for `C=C(C)[C@]12C[C@@H](COC(=O)c3ccccc3)[C@@]34OC5(O[C@@H]1[C@@H]3[C@@H]1O[C@]1(CO)[C@@H](O)[C@@]1(O)[C@H]4[C@H]([C@H](C)[C@@H]1O)[C@H](C)CCCCCC[C@H]5O)O2`, the 50% cytotoxic concentration (CC50) in data set [1] was more than 1 nM. Moreover, the concentration for half-maximal inhibition (IC50) in data set [2] was more than 1 nM.

For the molecule `C=C(C)[C@]12C[C@@H](COC(=O)c3ccccc3)[C@@]34OC5(O[C@@H]1[C@@H]3[C@@H]1O[C@]1(CO)[C@@H](OC(=O)c1ccccc1)[C@@]1(O)[C@H]4[C@H]([C@H](C)[C@@H]1OC(=O)c1ccccc1)[C@H](C)CCCCCC[C@H]5O)O2`, the CC50 in data set [1] was more than 1 nM. Moreover, the half-maximal inhibitory concentration (IC50) in data set [2] was more than 1 nM.

`C=C(C)[C@]12C[C@@H](COC(=O)c3ccccc3)[C@@]34OC5(O[C@@H]1[C@@H]3[C@@H]1O[C@]1(COC(=O)/C=C/c1ccc(OC)cc1)[C@@H](O)[C@@]1(O)[C@H]4[C@H]([C@H](C)[C@@H]1OC(=O)c1ccccc1)[C@H](C)CCCCCC[C@H]5O)O2` displayed a CC50 in data set [1] of more than 1 nM. In addition, the concentration for half-maximal inhibition (IC50) in data set [2] was more than 1 nM.

In the case of `C=C(C)[C@]12C[C@@H](COC(=O)c3ccccc3)[C@@]34OC5(O[C@@H]1[C@@H]3[C@@H]1O[C@]1(CO)[C@@H](O)[C@@]1(O)[C@H]4[C@H]([C@H](C)[C@@H]1OC(=O)c1ccccc1)[C@H](C)CCCCCC[C@H]5OC(C)=O)O2`, the CC50 in data set [1] is more than 1 nM. In addition, the IC50 in data set [2] worked out at 0.09 nM.

In the case of `C=C(C)[C@]12C[C@@H](COC(=O)c3ccccc3)[C@@]34OC5(O[C@@H]1[C@@H]3[C@@H]1O[C@]1(COC(=O)CC(C)(C)C(=O)O)[C@@H](O)[C@@]1(O)[C@H]4[C@H]([C@H](C)[C@@H]1OC(=O)c1ccccc1)[C@H](C)CCCCCC[C@H]5O)O2`, in data set [1], the CC50 is more than 1 nM. In data set [2], the half-inhibitory concentration (IC50) is more than 1 nM.

In turn, `C=C(C)[C@]12C[C@@H](COC(=O)c3ccccc3)[C@@]34OC5(O[C@@H]1[C@@H]3[C@@H]1O[C@]1(COC(=O)C(C)(C)CC(=O)O)[C@@H](O)[C@@]1(O)[C@H]4[C@H]([C@H](C)[C@@H]1OC(=O)c1ccccc1)[C@H](C)CCCCCC[C@H]5O)O2` showed a CC50 in data set [1] of more than 1 nM. The IC50 in data set [2] was more than 1 nM.

`C=C(C)[C@]12C[C@@H](COC(=O)c3ccccc3)[C@@]34OC5(O[C@@H]1[C@@H]3[C@@H]1O[C@]1(CO)[C@@H](O)[C@@]1(O)[C@H]4[C@H]([C@H](C)[C@@H]1OC(=O)c1ccccc1)[C@H](C)CCCCCC[C@H]5OC(=O)c1ccc3ccccc3c1)O2`: the CC50 in data set [1] is more than 1 nM. In data set [2], the half-inhibitory concentration (IC50) is reported as more than 1 nM.

With `C=C(C)[C@]12C[C@@H](COC(=O)c3ccccc3)[C@@]34OC5(O[C@@H]1[C@@H]3[C@@H]1O[C@]1(CO)[C@@H](O)[C@@]1(O)[C@H]4[C@H]([C@H](C)[C@@H]1OC(=O)/C=C/c1ccccc1)[C@H](C)CCCCCC[C@H]5O)O2`, the CC50 in data set [1] is more than 1 nM. For the same molecule, the IC50 in data set [2] is recorded as more than 1 nM.

In the case of `C=C(C)[C@]12C[C@@H](COC(=O)c3ccccc3)[C@@]34OC5(O[C@@H]1[C@@H]3[C@@H]1O[C@]1(COC(=O)C1(C)COC(C)(C)OC1)[C@@H](O)[C@@]1(O)[C@H]4[C@H]([C@H](C)[C@@H]1OC(=O)c1ccccc1)[C@H](C)CCCCCC[C@H]5O)O2`, in data set [1], the 50% cytotoxic concentration (CC50) is more than 1 nM. Further, the IC50 in data set [2] is more than 1 nM.

In the case of `C=C(C)[C@]12C[C@@H](COC(=O)c3ccccc3)[C@@]34OC5(O[C@@H]1[C@@H]3[C@@H]1O[C@]1(CO)[C@@H](OC(C)=O)[C@@]1(O)[C@H]4[C@H]([C@H](C)[C@@H]1OC(=O)c1ccccc1)[C@H](C)CCCCCC[C@H]5O)O2`, the CC50 in data set [1] is more than 1 nM. Moreover, in data set [2], the 50% inhibitory concentration (IC50) was more than 1 nM.

In turn, `C=C(C)[C@]12C[C@@H](COC(=O)c3ccccc3)[C@@]34OC5(O[C@@H]1[C@@H]3[C@@H]1O[C@]1(COC(=O)[C@@]13CC[C@@](C)(C(=O)O1)C3(C)C)[C@@H](O)[C@@]1(O)[C@H]4[C@H]([C@H](C)[C@@H]1OC(=O)c1ccccc1)[C@H](C)CCCCCC[C@H]5O)O2` displayed a cytotoxic concentration (CC50) in data set [1] of more than 1 nM. Moreover, the IC50 in data set [2] is given as more than 1 nM.

`C=C(C)[C@]12C[C@@H](COC(=O)c3ccccc3)[C@@]34OC5(O[C@@H]1[C@@H]3[C@@H]1O[C@]1(CO)[C@@H](O)[C@@]1(O)[C@H]4[C@H]([C@H](C)[C@@H]1OC(=O)c1ccc([N+](=O)[O-])cc1)[C@H](C)CCCCCC[C@H]5O)O2`: the CC50 in data set [1] was more than 1 nM. Further, the IC50 in data set [2] turned out to be 0.22 nM.

The molecule `C=C(C)[C@]12C[C@@H](COC(=O)c3ccccc3)[C@@]34OC5(O[C@@H]1[C@@H]3[C@@H]1O[C@]1(CO)[C@@H](O)[C@@]1(O)[C@H]4[C@H]([C@H](C)[C@@H]1OC(=O)c1ccccc1)[C@H](C)CCCCCC[C@H]5OC(=O)c1ccccc1)O2` gave a half-maximal cytotoxic concentration (CC50) in data set [1] of more than 1 nM. Besides, in data set [2], the IC50 is more than 1 nM.

`C=C(C)[C@]12C[C@@H](COC(=O)c3ccccc3)[C@@]34OC5(O[C@@H]1[C@@H]3[C@@H]1O[C@]1(CO)[C@@H](O)[C@@]1(O)[C@H]4[C@H]([C@H](C)[C@@H]1OC(=O)c1ccccc1)[C@H](C)CCCCCC[C@H]5OC(=O)/C(C)=C/C)O2` registered a cytotoxic concentration (CC50) in data set [1] of more than 1 nM. Further, the IC50 in data set [2] is listed as more than 1 nM.

On to `C=C(C)[C@]12C[C@@H](COC(=O)c3ccccc3)[C@@]34OC5(O[C@@H]1[C@@H]3[C@@H]1O[C@]1(CO)[C@@H](O)[C@@]1(O)[C@H]4[C@H]([C@H](C)[C@@H]1OC(=O)c1ccccc1)[C@H](C)CCCCCC[C@H]5OC(=O)c1ccc(OC)cc1)O2`, for which, in data set [1], the CC50 was more than 1 nM. In data set [2], the half-inhibitory concentration (IC50) is listed as more than 1 nM.

In data set [1], `C=C(C)[C@]12C[C@@H](COC(=O)c3ccccc3)[C@@]34OC5(O[C@@H]1[C@@H]3[C@@H]1O[C@]1(CO)[C@@H](O)[C@@]1(O)[C@H]4[C@H]([C@H](C)[C@@H]1OC(=O)c1ccccc1)[C@H](C)CCCCCC[C@H]5OC(=O)/C=C/c1ccccc1)O2` showed a CC50 of more than 1 nM. For the same molecule, the IC50 in data set [2] is reported as more than 1 nM.

For `C=C(C)[C@]12C[C@@H](COC(=O)c3ccccc3)[C@@]34OC5(O[C@@H]1[C@@H]3[C@@H]1O[C@]1(CO)[C@@H](O)[C@@]1(O)[C@H]4[C@H]([C@H](C)[C@@H]1OC(=O)c1ccccc1)[C@H](C)CCCCCC[C@H]5OC(=O)c1ccc([N+](=O)[O-])cc1)O2`, in data set [1], the CC50 was more than 1 nM. The half-inhibitory concentration (IC50) in data set [2] is reported as more than 1 nM.
